According to ChEMBL document CHEMBL1150057, “Bioactive ergost-5-ene-3 beta, 7 alpha-diol derivatives from Pseudobersama mossambicensis” (J Nat Prod, 1992):

Key:
Saccharomyces cerevisiae [1] = assay: DNA damaging activity against RS188N rad DNA repair gene expressing wild type Saccharomyces cerevisiae assessed as drug level required to produce 12 mm zone of inhibition after 48 hrs; format: functional
In short: (§1)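 Yeast agar-well diffusion: strain plated on YPD agar (7 mm layer); 6 mm wells cut with cork borer; sample dissolved in DMSO-MeOH (1:1), 100 μl per well. Plates read after 48 h at 30°. IC12 = concentration (μg/ml) giving a 12 mm inhibition zone, taken from dose-response curves by linear regression (log dose as Y, zone size as X).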

Saccharomyces cerevisiae [2] = assay: DNA damaging activity against RS322YK rad52 DNA repair gene deficient Saccharomyces cerevisiae mutant assessed as drug level required to produce 12 mm zone of inhibition after 48 hrs; format: functional; in short: as §1
Saccharomyces cerevisiae [3] = assay: DNA damaging activity against RS167N rad6 DNA repair gene deficient Saccharomyces cerevisiae mutant assessed as drug level required to produce 12 mm zone of inhibition after 48 hrs; format: functional; in short: as §1
P388 = assay: Cytotoxicity against mouse P388 cells; format: functional, cell-based

SMILES	IC12 (Saccharomyces cerevisiae [1])	IC12 (Saccharomyces cerevisiae [2])	IC12 (Saccharomyces cerevisiae [3])	IC50 (P388)
CC(C)C(O)(CO)CC[C@@H](C)[C@H]1CC[C@H]2[C@@H]3[C@H](O)C=C4C[C@@H](O)CC[C@]4(C)[C@H]3CC[C@]12C (stereo partly drawn)	> 100 µg/mL	1 µg/mL	–	–
C=C(CC[C@@H](C)[C@H]1CC[C@H]2[C@@H]3[C@H](O)C=C4C[C@@H](O)CC[C@]4(C)[C@H]3CC[C@]12C)C(C)C	> 1500 µg/mL	8 µg/mL	12 µg/mL	4.3 µM
CC(C)C1(CC[C@@H](C)[C@H]2CC[C@H]3[C@@H]4[C@H](O)C=C5C[C@@H](O)CC[C@]5(C)[C@H]4CC[C@]23C)CO1 (stereo partly drawn)	> 50 µg/mL	0.4 µg/mL	6 µg/mL	–
CC[C@@]1(O)C(=O)OCc2c1cc1n(c2=O)Cc2cc3ccccc3nc2-1 [CAMPTOTHECIN]	–	0.6 µg/mL	8.7 µg/mL	–
COC1=C(N)C(=O)c2nc(-c3nc(C(=O)O)c(C)c(-c4ccc(OC)c(OC)c4O)c3N)ccc2C1=O [STREPTONIGRIN]	–	0.4 µg/mL	2.4 µg/mL	–
